Test results from PMC5522751 (Bioorganic & medicinal chemistry, 2017).

Columns and labels:
[1] = biological target: human 20S proteasome trypsin-like (T-L, β2) site (Homo sapiens, UniProt P49720+Q99436); assay: Fluorogenic assay for 20S human proteasome inhibition, trypsin-like site; assay type: biochemical
[2] = biological target: human FAS-TE (Homo sapiens, UniProt P49327); assay: Fluorogenic assay for human FAS-TE inhibition; assay type: biochemical; details: for reduction (drop) of FAS-TE activity: compared to 21
human FAS-TE, sequence (P49327 2207-2511 limits assumed): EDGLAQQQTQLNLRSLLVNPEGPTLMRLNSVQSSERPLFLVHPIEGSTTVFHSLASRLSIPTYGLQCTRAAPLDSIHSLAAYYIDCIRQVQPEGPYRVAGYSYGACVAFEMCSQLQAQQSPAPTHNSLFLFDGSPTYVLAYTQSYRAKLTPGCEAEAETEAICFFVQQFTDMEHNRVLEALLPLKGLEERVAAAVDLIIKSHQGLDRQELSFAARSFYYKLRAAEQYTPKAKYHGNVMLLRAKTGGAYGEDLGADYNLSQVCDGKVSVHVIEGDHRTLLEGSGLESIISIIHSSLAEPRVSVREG

[3] = biological target: human 20S proteasome caspase-like (C-L, β1) site (Homo sapiens, UniProt P28072+Q99436); assay: Fluorogenic assay for 20S human proteasome inhibition, caspase-like site; assay type: biochemical
[4] = biological target: ChT-L (proteasome beta-5, PSB-5) (Homo sapiens, UniProt P20618+P28074); assay: Activity-based in situ competitive labelling against ABPP probe 28, ChT-L; assay type: cell-based; details: MCF-7 cells, 30 min preincubation with inhibitor, then 10 µM probe 28 for 30 min
[5] = biological target: FAS (Homo sapiens, UniProt P49327); assay: Activity-based in situ competitive labelling against ABPP probe 28, FAS band; assay type: cell-based; details: MCF-7 cells, 30 min preincubation with inhibitor, then 10 µM probe 28 for 30 min
FAS, sequence (P49327 whole entry): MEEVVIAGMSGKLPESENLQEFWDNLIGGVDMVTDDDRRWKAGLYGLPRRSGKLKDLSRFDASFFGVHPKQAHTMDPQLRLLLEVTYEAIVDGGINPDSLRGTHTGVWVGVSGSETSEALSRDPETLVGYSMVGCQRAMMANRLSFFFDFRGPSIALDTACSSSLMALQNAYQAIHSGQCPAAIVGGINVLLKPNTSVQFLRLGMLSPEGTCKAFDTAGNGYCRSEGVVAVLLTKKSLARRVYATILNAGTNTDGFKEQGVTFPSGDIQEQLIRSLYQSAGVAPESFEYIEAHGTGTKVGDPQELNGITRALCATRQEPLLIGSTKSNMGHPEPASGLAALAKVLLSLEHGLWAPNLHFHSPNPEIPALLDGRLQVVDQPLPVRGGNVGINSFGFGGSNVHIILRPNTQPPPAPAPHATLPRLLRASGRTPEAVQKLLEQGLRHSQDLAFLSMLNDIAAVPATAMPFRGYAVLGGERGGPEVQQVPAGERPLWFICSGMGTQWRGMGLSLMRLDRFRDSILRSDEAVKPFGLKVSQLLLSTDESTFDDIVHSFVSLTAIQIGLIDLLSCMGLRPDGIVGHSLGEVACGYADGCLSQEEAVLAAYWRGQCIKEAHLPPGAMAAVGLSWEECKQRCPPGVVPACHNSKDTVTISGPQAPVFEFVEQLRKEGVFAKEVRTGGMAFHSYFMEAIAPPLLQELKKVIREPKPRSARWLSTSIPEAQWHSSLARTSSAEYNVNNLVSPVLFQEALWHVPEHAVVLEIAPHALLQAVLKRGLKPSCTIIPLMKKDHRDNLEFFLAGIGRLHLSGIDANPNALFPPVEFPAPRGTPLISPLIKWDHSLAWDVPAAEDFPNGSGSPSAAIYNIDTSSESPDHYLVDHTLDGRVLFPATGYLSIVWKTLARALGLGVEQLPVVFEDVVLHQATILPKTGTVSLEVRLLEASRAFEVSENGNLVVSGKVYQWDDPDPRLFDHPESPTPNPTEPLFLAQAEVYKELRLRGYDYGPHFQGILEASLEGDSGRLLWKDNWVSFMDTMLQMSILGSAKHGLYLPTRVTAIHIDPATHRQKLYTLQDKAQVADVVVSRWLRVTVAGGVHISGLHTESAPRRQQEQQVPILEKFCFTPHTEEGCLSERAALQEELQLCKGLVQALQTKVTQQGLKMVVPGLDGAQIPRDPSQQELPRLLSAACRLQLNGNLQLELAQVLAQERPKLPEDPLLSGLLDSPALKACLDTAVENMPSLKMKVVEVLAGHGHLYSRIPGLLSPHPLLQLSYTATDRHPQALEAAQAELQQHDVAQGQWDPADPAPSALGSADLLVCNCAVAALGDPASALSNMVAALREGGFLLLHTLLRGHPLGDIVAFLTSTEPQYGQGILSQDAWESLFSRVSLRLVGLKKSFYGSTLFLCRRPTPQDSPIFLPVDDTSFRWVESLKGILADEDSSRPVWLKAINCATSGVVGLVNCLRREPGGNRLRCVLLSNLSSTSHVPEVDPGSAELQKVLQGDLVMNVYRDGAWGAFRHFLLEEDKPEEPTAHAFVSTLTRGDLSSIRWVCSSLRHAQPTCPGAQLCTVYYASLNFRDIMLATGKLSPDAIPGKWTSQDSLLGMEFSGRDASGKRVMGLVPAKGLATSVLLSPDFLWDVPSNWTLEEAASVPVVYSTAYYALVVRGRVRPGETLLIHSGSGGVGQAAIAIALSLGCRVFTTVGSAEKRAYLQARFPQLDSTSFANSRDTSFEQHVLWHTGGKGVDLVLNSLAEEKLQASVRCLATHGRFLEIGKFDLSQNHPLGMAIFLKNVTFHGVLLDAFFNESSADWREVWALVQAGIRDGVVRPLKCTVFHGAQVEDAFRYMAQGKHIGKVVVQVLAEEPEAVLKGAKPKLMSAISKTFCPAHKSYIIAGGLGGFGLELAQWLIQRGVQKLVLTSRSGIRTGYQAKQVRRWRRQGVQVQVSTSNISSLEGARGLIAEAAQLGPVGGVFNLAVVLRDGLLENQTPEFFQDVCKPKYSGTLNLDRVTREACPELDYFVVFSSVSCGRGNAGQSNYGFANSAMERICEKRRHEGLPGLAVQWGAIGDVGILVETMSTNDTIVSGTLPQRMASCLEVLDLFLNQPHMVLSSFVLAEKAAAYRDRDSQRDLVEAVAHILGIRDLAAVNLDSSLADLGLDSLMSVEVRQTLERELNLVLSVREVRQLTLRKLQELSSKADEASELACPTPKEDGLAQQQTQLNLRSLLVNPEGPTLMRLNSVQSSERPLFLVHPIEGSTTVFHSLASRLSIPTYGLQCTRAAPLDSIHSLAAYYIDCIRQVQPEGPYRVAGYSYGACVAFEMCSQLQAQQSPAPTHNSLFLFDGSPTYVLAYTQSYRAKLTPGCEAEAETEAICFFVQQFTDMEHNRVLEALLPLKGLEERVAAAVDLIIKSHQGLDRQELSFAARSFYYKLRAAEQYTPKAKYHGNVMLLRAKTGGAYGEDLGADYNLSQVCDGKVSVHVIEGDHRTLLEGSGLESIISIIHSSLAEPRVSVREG
Summary of the method: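 Cells at 80–90% confluency were washed and given serum-free medium with test compound (10–100 µM; 1, 2.5, 5, 10-fold excess over probe) or DMSO, 30 min at 37 °C, 5% CO2. Alkyne probe was added (10 µM final) for 30 min. Soluble lysate (1% NP-40/1% deoxycholate, ~1.0 mg/mL) was clicked to TAMRA-N3 (100 µM; 1 mM CuSO4, 1 mM TCEP, 100 µM TBTA) for 1–1.5 h, RT, dark. Read-out: 10% SDS-PAGE, in-gel fluorescence.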

[6] = biological target: human 20S proteasome chymotrypsin-like (ChT-L, β5) site (Homo sapiens, UniProt P20618+P28074); assay: Fluorogenic assay for 20S human proteasome inhibition, chymotrypsin-like site; assay type: biochemical; details: compared to the diastereomeric β-lactone 21

SMILES	IC50 [1] [µM]	IC50 [3] [µM]	also measured
CCCCCC[C@@H]1C(=O)O[C@H]1C(=O)NCCCC[C@H](NC(=O)[C@H](C)NC(=O)OCc1ccccc1)C(=O)OCc1ccccc1 [compound 17]	> 100		
CCCCCC[C@@H]1C(=O)O[C@H]1C(=O)NCCCC[C@H](NC(=O)CNC(=O)OCc1ccccc1)C(=O)OCc1ccccc1 [compound 18]	> 100		drop in potency against FAS-TE ([2]; relative to derivative 17): ~ 3 fold
CCCCCC[C@@H]1C(=O)O[C@H]1C(=O)NCCCC[C@H](NC(=O)[C@H](C)NC(=O)c1ccc(Br)cc1)C(=O)OCc1ccccc1 [compound 20]	> 100		
CCCCCC[C@@H]1C(=O)O[C@H]1C(=O)NCCCC[C@H](NC(=O)OCc1ccccc1)C(=O)N[C@@H](C)C(=O)OCc1ccccc1 [compound 21]	> 100	> 100	excess of inhibitor over probe 28 that resulted in ChT-L signal reduction [4]: 2.5 fold; potency against FAS-TE compared to orlistat ([2]; ratio of IC50 values, more potent than orlistat): 3 X; excess of inhibitor over probe 28 that resulted in FAS signal reduction [5]: 10 fold
CCCCCC[C@@H]1C(=O)O[C@H]1C(=O)NCCCC[C@@H]1NC(=O)N([C@@H](C)C(=O)OCc2ccccc2)C1=O [compound 22]	> 100	7.93 ± 0.21	
CCCCCC[C@H]1C(=O)O[C@@H]1C(=O)NCCCC[C@H](NC(=O)OCc1ccccc1)C(=O)N[C@@H](C)C(=O)OCc1ccccc1 [compound 23]	> 100	> 100	reduction (drop) of FAS-TE activity [2]: ~ 8 fold; reduction of proteasome ChT-L activity [6]: ~ 8 fold
CCCCCC[C@H]1C(=O)O[C@@H]1C(=O)NCCCC[C@H](NC(=O)CNC(=O)OCc1ccccc1)C(=O)OCc1ccccc1 [compound 24]	> 100		
CCCCCC[C@]1(C)C(=O)O[C@H]1C(=O)NCCCC[C@H](NC(=O)[C@H](C)NC(=O)OCc1ccccc1)C(=O)OCc1ccccc1 [compound 25]	> 100		excess of inhibitor over probe 28 that resulted in ChT-L signal reduction [4]: not able to compete effectively; excess of inhibitor over probe 28 that resulted in FAS signal reduction [5]: not able to compete effectively
CCCCCC[C@@]1(C)C(=O)O[C@@H]1C(=O)NCCCC[C@H](NC(=O)[C@H](C)NC(=O)OCc1ccccc1)C(=O)OCc1ccccc1 [compound 26]	> 100		
CCCCCC[C@@]1(C)C(=O)O[C@H]1C(=O)NCCCC[C@H](NC(=O)[C@H](C)NC(=O)OCc1ccccc1)C(=O)OCc1ccccc1 [compound 27]	> 100		
C#Cc1ccc(COC(=O)[C@H](C)NC(=O)[C@H](CCCCNC(=O)[C@@H]2OC(=O)[C@H]2CCCCCC)NC(=O)OCc2ccccc2)cc1 [compound 28]	> 100	> 100	reduction (drop) of FAS-TE activity [2]: ~ 2.5 fold
CCCCCCCCCCC[C@@H](C[C@@H]1OC(=O)[C@H]1CCCCCC)OC(=O)[C@H](CC(C)C)NC=O [orlistat, Tetrahydrolipstatin, reference compound]	> 100	> 100	
